In publication PMC4883117 (Fitoterapia, 2015):
Values joined by “and” are separate entries in the source; they are usually repeats but may differ in a detail not shown here. Equal values may be shown once. Read-outs that look alike come from different tables or passages of the source.

Tests used:
[1] = tested on: Trypanosoma brucei brucei; assay: In vitro antitrypanosomal Alamar Blue assay on T. brucei trypomastigote cultures; type: cell-based; details: for Antitrypanosomal activity IC50 / Antitrypanosomal activity IC90: T. b. brucei, 37 °C, mean ± S.D. of duplicate observations, tested range 0.4–10 μg/mL; for IC50 / IC90: Trypanosoma brucei; for IC50: read-out: Antitrypanosomal activity IC50; for IC90: read-out: Antitrypanosomal activity IC90
Summary of the method: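 T. b. brucei trypomastigotes seeded at 2 × 10^6 cell/mL and exposed to test compound at three concentrations (40–1.6 or […]). Incubated 72 h at 37 °C, then parasite growth read by Alamar Blue. IC50 and IC90 were fitted from dose–response curves and given as mean ± S.D. of duplicate observations. Difluoromethylornithine served as positive control.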

THP1 cells = assay: Cytotoxicity against THP1 cell cultures; type: cell-based, human
μ-opioid receptors = μ-opioid receptors (Homo sapiens, UniProt P35372); assay: Opioid receptor radioligand binding assay; details: for Ki: read-out: μ-opioid receptor Ki; for IC50: read-out: μ-opioid receptor binding IC50
[2] = Cytotoxicity against THP1 cell cultures; type: cell-based, human; details: human, THP1 cells

Chain of μ-opioid receptors (P35372 whole entry): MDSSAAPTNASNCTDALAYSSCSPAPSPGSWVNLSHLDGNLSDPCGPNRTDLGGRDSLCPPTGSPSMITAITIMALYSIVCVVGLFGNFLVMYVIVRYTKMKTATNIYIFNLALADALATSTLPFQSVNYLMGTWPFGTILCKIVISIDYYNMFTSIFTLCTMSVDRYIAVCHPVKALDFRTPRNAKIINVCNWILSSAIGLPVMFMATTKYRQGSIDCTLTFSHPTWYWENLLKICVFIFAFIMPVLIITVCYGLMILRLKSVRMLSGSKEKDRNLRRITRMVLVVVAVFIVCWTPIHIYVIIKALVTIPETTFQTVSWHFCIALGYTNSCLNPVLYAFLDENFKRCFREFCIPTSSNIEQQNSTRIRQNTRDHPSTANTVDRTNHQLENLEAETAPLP

Molecule | Antitrypanosomal activity IC50 ([1]; 72 h) [µg/mL] | Antitrypanosomal activity IC90 ([1]; 72 h) [µg/mL] | antitrypanosomal activity (in words) ([1]; tested concentrations range 0.32–8.23 μM) | THP1 cell toxicity IC50 (THP1 cells) [µg/mL] | radio ligand displacement in μ-opioid receptor binding assay (μ-opioid receptors) [%] | Ki (μ-opioid receptors) | IC50 (μ-opioid receptors) [µM] | IC50 ([1]; 72 h) [µg/mL] | IC90 ([1]; 72 h) [µg/mL] | IC50 [1] [µM] | IC90 [1] [µM] | IC50 [2] [µg/mL]
C/C(=C\C=C\[C@@H](C)[C@H]1CC[C@@]2(C)C3=C(CC[C@]12CO)[C@@]1(C)CC[C@H](O[C@@H]2O[C@H](CO)[C@@H](O[C@@H]4O[C@H](CO)[C@@H](O)[C@H](O)[C@H]4O)[C@H](O)[C@H]2O[C@@H]2O[C@H](CO)[C@@H](O)[C@H](O)[C@H]2O[C@@H]2O[C@@H](C)[C@H](O)[C@@H](O)[C@H]2O)C(C)(C)[C@@H]1CC3)C(=O)N[C@@H]1C(=O)O[C@H](C)[C@@H]1C [Compound 5, N-(2S, 3R, 4R-3-methyl-4-pentanolid-2-yl)-18-hydroxylanosta-8 (9), 22E, 24E-trien-27-amide-3-O-[α-L-rhamnopyranosyl-(1→2)-O-β-D-glucopyranosyl-(1→2)]-[β-D-glucopyranosyl-(1→4)]-β-D-glucopyranoside] | >10 | >10 | no antitrypanosomal activity | >10 | – | – | – | – | – | – | – | –
2α-Hydroxyheinsiagenin A 3-O-[β-D-glucopyranosyl-(1→2)]-[β-D-glucopyranosyl]-(1→4)]-β-D-glucopyranoside [Compound 4] | 3.04 | 4.64 | – | >10 | – | – | – | – | – | – | – | –
Heinsiagenin A 3-O-[α-L-rhamnopyranosyl-(1→2)-β-D-glucopyranosyl-(1→2)]-[β-D-glucopyranosyl-(1→4)]-β-D-glucopyranoside [Compound 2] | 3.08 | 4.27 | – | >10 | 61.0 | 0.872 µM and 0.87 µM | 1.74 | – | – | – | – | –
2α-Hydroxyheinsiagenin A 3-O-[α-L-rhamnopyranosyl-(1→2)-β-D-glucopyranosyl-(1→2)]-β-D-glucopyranoside [Compound 3] | 2.75 | 3.53 | – | >10 | – | – | – | – | – | – | – | –
NCCCC(N)(C(=O)O)C(F)F (stereo not drawn) [DFMO, difluoromethylornithine, reference compound] | – | – | – | – | – | – | – | 2.38 | 5.28 | 13.1 | 29 | > 10
Heinsiagenin A 3-O-[α-L-rhamnopyranosyl-(1→2)-β-D-glucopyranosyl-(1→2)]-β-D-glucopyranoside [Compound 1] | 9.13 | 11.05 | – | >10 | 65.9 | 9.94 µM | 19.9 | – | – | – | – | –
